Article PMC3273977 (International Journal of Nanomedicine, 2012)

Assays:
[1] = tested on: UUO-induced tubulointerstitial fibrosis; experiment: Overall antifibrotic effect in UUO-induced tubulointerstitial fibrosis; format: in vivo; settings: UUO mice, daily 50 mg/kg sunitinib malate
How it was run: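 Male C57Bl/6J mice weighing 13–25 g had unilateral ureteral obstruction and were killed after 3 days. Sunitinib malate was given as three daily intraperitoneal injections of 50 mg/kg (94 μmol/kg), n = 7. Controls were normal mice and untreated UUO mice, n = 6 each. Kidneys were scored for collagen IV, vimentin and α-SMA immunostaining and p-PDGFR-β (Tyr740) Western blot. Data are mean ± SEM.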

[2] = tested on: ABCG2; settings: cited from earlier work
[3] = tested on: HK-2 cells; experiment: In vitro cytotoxicity, sulforhodamine B assay; format: cell-based; settings: Homo sapiens, HK-2, 24 h, read-out: IC50 cell viability
[4] = tested on: tyrosine kinases in HK-2 cells; experiment: Inhibition of tyrosine kinase phosphorylation after uptake in HK-2 cells; format: cell-based, human; settings: 10 μM, 24 hours incubation of HK-2 cells, lysis, ATP stimulation, Western blot
How it was run: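 HK-2 cells were seeded at 1.5 × 10^4 per well, serum-starved overnight, then given 10 μM test compound or 0.1% (v/v) DMSO control for 24 h. Cells were PBS-washed and lysed with protease and phosphatase inhibitors, and protein was measured by BCA. Lysate was mixed with an equal volume of 10 μM ATP in Abl buffer (pH 7.5) and held 60 min at 37°C. 10 μg protein went to SDS-PAGE, anti-phosphotyrosine (PY20) blot and densitometry.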

[5] = tested on: collagen 1A2, PAI-1, fibronectin, and MCP-1; experiment: Renal mRNA expression of profibrotic genes; format: in vivo; settings: UUO mice 3 days; three daily ip injections 50 mg/kg sunitinib malate
How it was run: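 Male C57Bl/6J mice, 3-day UUO; groups n=6–7; single iv test compound or sunitinib malate, or ip sunitinib malate 50 mg/kg with later doses at 24 and 48 h. TaqMan qRT-PCR on whole kidney and cortex. mRNA normalized to TBP and expressed relative to non-obstructed control mice (set at 1). Mean ± SEM; one-way ANOVA, P < 0.05.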

[6] = Plasma pharmacokinetics after a single intravenous injection; format: in vivo, mice
How it was run: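 Male C57Bl/6J mice (n = 15) received one intravenous dose of sunitinib malate, 1.7 μmol/kg (0.9 mg/kg), equimolar to a 20 mg/kg lysozyme conjugate. Blood was taken by cheek puncture at 1 min and at sacrifice time points, then centrifuged. Plasma sunitinib was measured by LC-MS/MS against standards of 10 ng/mL–1 μg/mL. Values are % of dose, assuming plasma volume 0.05 mL/g. Parameters come from two-compartment curve fitting.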

[7] = Renal accumulation pharmacokinetics after a single intravenous injection; format: in vivo, mice
How it was run: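 After one intravenous dose of sunitinib malate, 1.7 μmol/kg (0.9 mg/kg), to male C57Bl/6J mice, kidneys were collected at set times and frozen at −80°C. Kidneys were homogenised in 4% BSA to 0.1 g tissue/mL. Sunitinib was measured by LC-MS/MS against homogenate standards of 10–500 ng/mL, and renal levels are expressed as % of injected dose.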

[8] = tested on: P-glycoprotein (P-gp); settings: cited from earlier work
[9] = tested on: α-SMA, collagen IV, and vimentin; experiment: Immunostaining of fibrotic markers in kidney sections, UUO model; format: in vivo; settings: UUO mice 3 days; daily 50 mg/kg sunitinib malate ip
How it was run: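 Male C57Bl/6J mice, 3-day UUO; n=7 per treatment group, n=6 per control. Dosing: single iv test compound (40 mg/kg conjugate) or equimolar iv sunitinib malate (3.4 μmol/kg), or ip sunitinib malate 50 mg/kg with 2nd/3rd doses at 24 and 48 h. Sections 3 μm, peroxide/azide block pH 5.8; 15-min boil citrate pH 6.0 (collagen IV, vimentin) or Tris/EDTA pH 9.0 (α-SMA); primaries 1 h RT (1:400, 1:400, 1:200).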

[10] = molecular target: PDGFR-β (Mus musculus, UniProt P05622); experiment: Western blot of p-PDGFR-β in renal cortex, UUO model; format: in vivo; settings: UUO mice 3 days; three daily ip injections 50 mg/kg sunitinib malate
How it was run: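 Male C57Bl/6J mice sacrificed after 3 days UUO; ip sunitinib malate 50 mg/kg, with 2nd/3rd doses at 24 and 48 h. Cortex homogenized in RIPA with protease/phosphatase inhibitors and EDTA. Blots blocked 1 h at room temperature in 5% milk/TBS-T. Probed overnight at 4°C with rabbit anti-p-PDGFR-β (Tyr740, 1:200) or β-actin (1:1000) in TBS-T/5% BSA.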

[11] = mice, single iv, equimolar 1.7 μmol/kg, kidneys
[12] = mice, single iv, equimolar 1.7 μmol/kg, kidneys, listed as sunitinib

Sequence of PDGFR-β (P05622 32-1098): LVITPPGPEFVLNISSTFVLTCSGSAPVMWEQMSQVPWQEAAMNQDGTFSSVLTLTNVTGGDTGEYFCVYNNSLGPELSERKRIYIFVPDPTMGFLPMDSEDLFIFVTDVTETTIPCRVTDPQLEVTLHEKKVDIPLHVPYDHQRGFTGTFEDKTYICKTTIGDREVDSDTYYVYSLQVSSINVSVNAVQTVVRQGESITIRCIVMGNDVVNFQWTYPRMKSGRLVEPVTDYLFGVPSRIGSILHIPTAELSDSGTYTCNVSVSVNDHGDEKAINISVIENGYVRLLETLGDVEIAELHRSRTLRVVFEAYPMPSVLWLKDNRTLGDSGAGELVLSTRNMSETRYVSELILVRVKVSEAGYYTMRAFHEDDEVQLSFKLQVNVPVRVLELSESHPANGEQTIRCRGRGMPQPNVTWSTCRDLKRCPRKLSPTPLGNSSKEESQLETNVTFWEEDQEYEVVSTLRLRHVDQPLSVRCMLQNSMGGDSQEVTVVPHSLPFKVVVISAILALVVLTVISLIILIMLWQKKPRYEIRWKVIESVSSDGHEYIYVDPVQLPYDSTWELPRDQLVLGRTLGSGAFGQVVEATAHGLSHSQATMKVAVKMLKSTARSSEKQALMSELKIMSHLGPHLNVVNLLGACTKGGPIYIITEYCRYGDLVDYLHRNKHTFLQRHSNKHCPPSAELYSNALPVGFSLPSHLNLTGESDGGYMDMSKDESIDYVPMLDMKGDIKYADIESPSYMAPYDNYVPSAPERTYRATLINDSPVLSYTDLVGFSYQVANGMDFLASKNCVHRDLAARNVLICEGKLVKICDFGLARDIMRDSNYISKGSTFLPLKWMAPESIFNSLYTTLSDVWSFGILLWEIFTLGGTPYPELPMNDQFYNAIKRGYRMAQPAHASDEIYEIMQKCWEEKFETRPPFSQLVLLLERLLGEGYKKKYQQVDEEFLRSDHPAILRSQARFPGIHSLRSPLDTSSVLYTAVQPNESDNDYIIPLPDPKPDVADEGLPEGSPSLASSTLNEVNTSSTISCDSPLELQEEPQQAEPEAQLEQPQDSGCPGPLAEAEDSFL

half-life ([6]; C57Bl/6J, mouse, plasma, iv, 0.9 mg/kg): 25 min
Peripheral distribution volume (V2) ([6]; mice, single iv, equimolar 1.7 μmol/kg, plasma): 87 mL
initial distribution volume (V1) relative to 17864-ULS-lysozyme ([6]; mice, single iv, equimolar dose): over 15 fold
half-life ([7]; C57BI/6 J, mouse, kidneys, iv, 0.9 mg/kg): 66 min
time to almost complete elimination from the kidneys ([7]; mice, after administration): ≤ 12 h
time to maximum renal levels ([7]; mice, single iv, equimolar 1.7 μmol/kg): ≤ 30 min
AUC0–∞ [7, 11]: 9.4% dose*hours
Cmax (% of the dose) [7, 11]: 4.9%
AUC0–∞ [7, 12]: 9.4 % dose*hours
Cmax (% of the dose) [7, 12]: 4.9%
Compound: CCN(CC)CCNC(=O)c1c(C)[nH]c(/C=C2\C(=O)Nc3ccc(F)cc32)c1C [Sunitinib, sunitinib]
antifibrotic effect ([1]; listed as sunitinib): reduction of some of the studied markers
antifibrotic effect ([1]; listed as sunitinib malate): antifibrotic responses
substrate of efflux transporter ABCG2 [2]: substrate
IC50 [3]: 12 µM
inhibitory effect on phosphorylation of tyrosine kinases [4]: strongly inhibited multiple kinases
renal mRNA expression of collagen 1A2, PAI-1, fibronectin, MCP-1 [5]: significantly lower renal mRNA levels of collagen 1A2 and fibronectin
substrate of efflux transporter P-gp [8]: substrate
renal deposition of α-SMA, collagen IV, and vimentin [9]: decreased the deposition of vimentin in the kidneys, although these differences were not significant
p-PDGFR-β levels in the renal cortex [10]: decreased p-PDGFR-β levels in the renal cortex
